Series [1] can be described thus: folding enthalpy; higher = less favourable; fluorescence melt of hairpins on a sequencing array, two-state fit. To be noted: sodium 0.088 M. In a few lines:
(§1)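 Melting temperature and folding enthalpy were derived from bootstrapped two-state fits. The fitted temperatures were raised by 9.35 °C to agree with UV melts, and four replicates were combined by inverse variance. The underlying data were Cy3 fluorescence images of library hairpins, with annealed Cy3 and quencher oligos, on a sequenced MiSeq flow cell in 50 mM Na-HEPES pH 8.0, 25 mM NaCl, taken in 2.5 °C steps up to 60 °C, normalised to pre-quench Cy3 and to control constructs.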

Series [2] is described as follows: melting temperature; fluorescence melt of hairpins on a sequencing array, two-state fit, raised by 9.35 °C to match UV melts. To be noted: sodium 0.088 M. In a few lines:
as §1

With GGGATCGAAAGATTCCCC ((((((....)))..))), the folding enthalpy in series [1] is -18.8 kcal/mol. Moreover, the Tm in series [2] turned out to be 49.3 °C.
With GCACCCGAAAGGGCTTGC ((((((....)))..))), the folding enthalpy in series [1] is -14.9 kcal/mol. The Tm in series [2] was 46.6 °C.
GCCGTCGAAAGACTAGGC ((((((....)))..))): in series [1], the folding enthalpy is -35.5 kcal/mol. In series [2], the Tm is 52.8 °C.
As for GCAAATGGAAACGTTTGC (((((.(....).))))), the folding enthalpy in series [1] is -38.1 kcal/mol. Further, the Tm in series [2] amounted to 49.6 °C.
For GCTGGCCCGAAAGGGAGC (((..(((....)))))) the same measures were -12.7 kcal/mol and 44 °C.
The like results for GATCTGCATGCAGATC ((((((....)))))) were, in that order, -46.5 kcal/mol and 62.4 °C.
As for GCATCTACGAAAGTATGC (((..(((....)))))), the folding enthalpy in series [1] is -20.7 kcal/mol. In addition, in series [2], the Tm was 34.6 °C.
Regarding GCCACCGGAAACGGTAGC ((.((((....)))).)), in series [1], the folding enthalpy was -21.2 kcal/mol. Also, in series [2], the Tm was determined as 48.1 °C.
For GAGGAGGGAAACCTCCTC (((((((....))))))), the folding enthalpy in series [1] was -33.4 kcal/mol. For the same sequence, the Tm in series [2] was 65.3 °C.
For GATCGATTGTTCGATC ((((((....)))))), in series [1], the folding enthalpy was -37.4 kcal/mol. Moreover, the Tm in series [2] was determined as 53.1 °C.
For GGACCAGGAAACCGGTCC (((((.(....).))))) the same measures were -35.3 kcal/mol and 54.6 °C.
Consider GATATCGGAAACGATGTC ((.((((....)))).)), for which, in series [1], the folding enthalpy was -30.7 kcal/mol. Moreover, the Tm in series [2] amounted to 46.7 °C.
For GATCGGTCGACCGATC ((((((....)))))) the same measures were -49.7 kcal/mol and 61.4 °C.
For GCATGTACGAAAGTATGC (((..(((....)))))) the same measures were -29.3 kcal/mol and 43.8 °C.
For GCTCGCGAAAGCGCAAGC ((((((....)))..))) the same measures were -12.4 kcal/mol and 48.5 °C.
On to GATCGAAAAATCGATC ((((((....)))))), for which the folding enthalpy in series [1] was -25.5 kcal/mol. Moreover, in series [2], the Tm was found to be 43.9 °C.
In the case of GAGCTTGGAAACAAACTC (((.(((....))).))), the folding enthalpy in series [1] was -23.9 kcal/mol. Moreover, in series [2], the Tm amounted to 35.8 °C.
As to GATCCAAGTGTGGATC ((((((....)))))), the folding enthalpy in series [1] was -32.3 kcal/mol. Also, in series [2], the Tm stood at 50.3 °C.
Regarding GATGCGGGAAACCGTATC (((.(((....))).))), in series [1], the folding enthalpy is -34.4 kcal/mol. Moreover, the Tm in series [2] came to 50.3 °C.
For GTTCCGGGAAACCAGAAC ((((.((....)).)))), in series [1], the folding enthalpy is -31.7 kcal/mol. Moreover, the Tm in series [2] was determined as 38.7 °C.
In the case of GATCTTCTCAAGATC ((((((...)))))), the folding enthalpy in series [1] is -33.3 kcal/mol. Also, in series [2], the Tm turned out to be 46.7 °C.
Regarding GAAGACCGAAAGGTGTTC (((.(((....))).))), the folding enthalpy in series [1] was -33 kcal/mol. Moreover, the Tm in series [2] was determined as 52 °C.
For GCACGGCGAAAGCACTGC (((..((....))..))) the same measures were -20.1 kcal/mol and 40.5 °C.
For GCTACACGAAAGTGCAGC (((.(((....))).))) the same measures were -42.1 kcal/mol and 53.1 °C.
The like results for GCCGACGCGAAAGCGGGC (((..(((....)))))) were, in that order, -18.1 kcal/mol and 65.9 °C.
For GGCTCACGAAAGTGGCC (((.(((....)))))), the folding enthalpy in series [1] was -26.3 kcal/mol. In addition, the Tm in series [2] came to 56.6 °C.
For GATCAAGATCTTGATC ((((((....)))))) the same measures were -47.1 kcal/mol and 49.9 °C.
The like results for GGTGATGGAAACATTGCC ((..(((....)))..)) were, in that order, -32.5 kcal/mol and 38.3 °C.
For GCCCTGGGAAACCAAGGC (((.(((....))).))) the same measures were -30.1 kcal/mol and 44.8 °C.
In the case of GTAATGGGAAACCATTGC (.(((((....))))).), the folding enthalpy in series [1] was -26.4 kcal/mol. Also, the Tm in series [2] worked out at 43.3 °C.
The like results for GGTCTCGAAAGAGATACC ((((((....)))..))) were, in that order, -15.2 kcal/mol and 38.7 °C.
The like results for GTCGCTCGAAAGAGGGAC (((.(((....))).))) were, in that order, -44.3 kcal/mol and 63.2 °C.
The like results for GTAGAACGAAAGTTGTAC (((.(((....))).))) were, in that order, -31.7 kcal/mol and 42.8 °C.
For the sequence GGACCAGGAAACTGGTCC (((((((....))))))), the folding enthalpy in series [1] is -32.4 kcal/mol. The Tm in series [2] worked out at 68.1 °C.
The like results for CGCAGGCGGAAACGCGCG (((..(((....)))))) were, in that order, -23 kcal/mol and 56.2 °C.
For GCGTGATACGC ((((...)))) the same measures were -22.2 kcal/mol and 55.4 °C.
For GCCTTACGAAAGTATGGC (((.(((....))).))) the same measures were -41 kcal/mol and 55.6 °C.
As to GCGGCTACGAAAGTACGC (((..(((....)))))), in series [1], the folding enthalpy is -21.6 kcal/mol. Besides, in series [2], the Tm came to 47.6 °C.
For GCAACGGGAAACCATCGC ((.(.((....)).).)) the same measures were -12.5 kcal/mol and 27 °C.
For GATCTCGCGAGAGATC ((((((....)))))) the same measures were -42.1 kcal/mol and 64.2 °C.
For GCCACCCGAAAGGGGGC (((.(((....)))))), the folding enthalpy in series [1] was -22.8 kcal/mol. Also, the Tm in series [2] turned out to be 68.5 °C.
For GATCCTTACCAGGATC ((((((....)))))) the same measures were -33.6 kcal/mol and 52.1 °C.
The like results for GAACGCGGAAACGCATTC (((.(((....))).))) were, in that order, -19.9 kcal/mol and 40.1 °C.
For GGCGCCGAAAGGCAAGCC ((((((....)))..))), the folding enthalpy in series [1] was -21.7 kcal/mol. Further, the Tm in series [2] was found to be 63.8 °C.
On to GACTCAGGAAACTGAGCC (.(((((....))))).), for which the folding enthalpy in series [1] is -16.5 kcal/mol. Moreover, in series [2], the Tm came to 43.6 °C.
On to GATCGATAAATCGATC ((((((....)))))), for which the folding enthalpy in series [1] was -39.9 kcal/mol. In addition, in series [2], the Tm stood at 52.3 °C.
As to GACAATGGAAACATTGTC (((((((....))))))), the folding enthalpy in series [1] is -47.7 kcal/mol. For the same sequence, the Tm in series [2] was 57 °C.
For GCGTCGCGAAAGCGGAGC ((..(((....)))..)) the same measures were -27.6 kcal/mol and 67.5 °C.
With GATCGTAGAACGATC ((((((...)))))), in series [1], the folding enthalpy is -36.6 kcal/mol. Besides, the Tm in series [2] was found to be 55.2 °C.
As to GATCATGGTCATGATC ((((((....)))))), the folding enthalpy in series [1] is -38 kcal/mol. Further, in series [2], the Tm is 51.8 °C.
The like results for CTTATGAAAATAAG (((((....))))) were, in that order, -11.4 kcal/mol and 25.1 °C.
For GCTCACCGAAAGGTCAGC (((.(((....))).))) the same measures were -26.3 kcal/mol and 44.2 °C.
Consider GATGAAGGAAACTTCATC (((((((....))))))), for which the folding enthalpy in series [1] is -40.9 kcal/mol. Also, in series [2], the Tm stood at 53.5 °C.
The like results for GCGAAGCGAAAGCTGGGC ((..(((....)))..)) were, in that order, -9.44 kcal/mol and 43.7 °C.
With GTAATCGGAAACGACTAC (((.(((....))).))), the folding enthalpy in series [1] was -19.5 kcal/mol. Further, the Tm in series [2] was 34.3 °C.

The values are drawn from the array DNA melting data of Ke et al. (doi:10.1101/2024.01.08.574731).
